For 26 molecules, Activity and MIC results are on record in ChEMBL document CHEMBL1139764, “Design, synthesis, and structure-activity relationship studies of new phenolic DNA gyrase inhibitors” (2007).

Values after ≈ are worked out from the molar mass of the structure shown.

In one test the test system is Escherichia coli. As to the kind of experiment: Inhibition of Escherichia coli D110 DNA gyrase after 30 mins by supercoiling assay.
In test [1] the test system is Staphylococcus aureus. As to the kind of experiment: Antibacterial activity against Staphylococcus aureus ATCC 25923 by twofold agar dilution method. The class given is functional. The method in brief: (§1)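 MIC read as lowest inhibitory level in twofold serial dilutions in Müller–Hinton agar; each spot inoculated with 10^4 CFU.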
On the technique in general: In agar dilution the substance is mixed into plates at graded concentrations.

The subject of test [2] is Staphylococcus epidermidis. The experiment in a line: Antibacterial activity against Staphylococcus epidermidis ATCC 14990 by twofold agar dilution method. Format: functional. The method in brief: (§2)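 Twofold serial dilutions in Müller–Hinton agar with an inoculum of 10^4 CFU per spot. The read-out is the minimal inhibitory concentration (MIC).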
The test system of a further test is Streptococcus pyogenes. The experiment in a line: Antibacterial activity against Streptococcus pyogenes beta-15 by agar dilution method. The class given is functional. The method in brief: as §2
The test system of test [3] is Staphylococcus aureus. The experiment in a line: Antibacterial activity against methicillin and quinolones-resistant Staphylococcus aureus Smith QR54 by twofold agar dilution method. Format: functional. The method in brief:
as §1

Test [4] has as its system Staphylococcus aureus. The experiment in a line: Antibacterial activity against novobiocin R144I-resistant Staphylococcus aureus ATCC 25923 by agar dilution method. The class given is functional. The method in brief: as §1
Test [5] relates to Staphylococcus aureus. As to the kind of experiment: Antibacterial activity against Staphylococcus aureus Smith by twofold agar dilution method. Format: functional. The method in brief: as §1
In another test the test system is Enterococcus faecium. The experiment in a line: Antibacterial activity against ampicillin, trimethoprim and vancomycin-resistant Enterococcus faecium vanA E23-8 by twofold agar dilution method. The class given is functional. Put shortly:
as §1

In test [6] the test system is Staphylococcus aureus. The experiment in a line: Antibacterial activity against erythromycin, methicillin and trimethoprim-resistant Staphylococcus aureus Smith 744 by twofold agar dilution method. The class given is functional. Put shortly:
as §1

Take `COc1cc(O)c2c(c1C)C(=O)N(c1cccnc1)C2`: the Activity with Escherichia coli turned out to be 2 µg/mL.
In the test on Escherichia coli, `COc1cc(O)c2c(c1Br)C(=O)N1c3ccccc3COC21` (configuration not stated) yielded an Activity of 0.5 µg/mL. The MIC against Staphylococcus aureus [1] was 2 mg/L (≈ 5.52 µM); in [2], above 2 mg/L; in the test on Streptococcus pyogenes it was 8 mg/L (≈ 22.1 µM); against Staphylococcus aureus [3], 2 mg/L (≈ 5.52 µM); in the test on Staphylococcus aureus [4], 2 mg/L (≈ 5.52 µM); against Staphylococcus aureus [5] it was 2 mg/L (≈ 5.52 µM). Besides, the values for the MIC against Enterococcus faecium and against Staphylococcus aureus [6] were above 32 mg/L and 4 mg/L (≈ 11 µM), respectively.
In the case of `Oc1cccc(CNc2ccc(Cl)cc2)c1O`, the Activity in the test with Escherichia coli worked out at 16 µg/mL.
`COC(=O)c1c(C)c(OC)cc(O)c1CNc1cc(Cl)cc(Cl)c1`: the Activity in the test on Escherichia coli was 4 µg/mL.
The same measure, in the same setting: the value for `Oc1ccc(Cl)cc1CNc1cc(Cl)cc(Cl)c1` was 4 µg/mL; that for `Oc1c(Cl)cc(Cl)cc1CNc1ccc(Cl)cc1` was 16 µg/mL.
Still for that read-out and setting: under `COc1cc(O)c2c(c1C)C(=O)N(c1ccc3[nH]ncc3c1)C2` stands 1 µg/mL; under `COc1ccc(N2C(=O)c3c(C)c(OC)cc(O)c3C2Sc2ccc(C)cc2)cc1` (configuration not stated), 31 µg/mL.
Same read-out and setting: the value for `COc1ccc(N2C(=O)c3c(C)c(OC)cc(O)c3C2c2ccc(C)o2)cc1` (configuration not stated) was above 63 µg/mL.
`COc1ccc(N2C(=O)c3c(C)c(OC)cc(O)c3C2CC(C)=O)cc1` (configuration not stated) returned an Activity in the test on Escherichia coli above 63 µg/mL.
On the same count and under the same terms, under `COc1cc(O)c2c(c1C)C(=O)N(c1ccc3ncccc3c1)C2` stands 1 µg/mL.
`COC(=O)CCSC1c2c(O)cc(OC)c(C)c2C(=O)N1c1ccc(OC)cc1` (configuration not stated) showed an Activity with Escherichia coli of 0.5 µg/mL.
In turn, `CO[C@@H]1[C@@H](OC(N)=O)[C@@H](O)[C@H](Oc2ccc3c(O)c(NC(=O)c4ccc(O)c(CC=C(C)C)c4)c(=O)oc3c2C)OC1(C)C` [NOVOBIOCIN] came in with an Activity in the test on Escherichia coli of 0.25 µg/mL. The MIC in the test with Staphylococcus aureus [1] was 0.25 mg/L (≈ 0.408 µM); in test [2], 0.12 mg/L (≈ 0.196 µM); in the test on Streptococcus pyogenes, 2 mg/L (≈ 3.26 µM); against Staphylococcus aureus [3], 0.12 mg/L (≈ 0.196 µM); against Staphylococcus aureus [4], 8 mg/L (≈ 13.1 µM); in the test with Staphylococcus aureus [5], 0.25 mg/L (≈ 0.408 µM). The MIC in the test on Enterococcus faecium was 8 mg/L (≈ 13.1 µM); in the test on Staphylococcus aureus [6], 0.25 mg/L (≈ 0.408 µM).
Regarding `COc1cc(O)c2c(c1C)C(=O)N(c1ccc(Cl)c(Cl)c1)C2`, the Activity with Escherichia coli is 4 µg/mL.
The molecule `Oc1ccc(Cl)cc1CNc1ccc(Cl)cc1` yielded an Activity with Escherichia coli of 5 µg/mL. The MIC (in the test on Staphylococcus aureus [1]; in test [2]; against Streptococcus pyogenes; in the test on Staphylococcus aureus [3]; against Staphylococcus aureus [4]; in the test on Staphylococcus aureus [5]) was 16 mg/L (≈ 59.7 µM) throughout. The MIC against Enterococcus faecium and against Staphylococcus aureus [6] was 16 mg/L (≈ 59.7 µM) in each case.
In the test on Escherichia coli, `COc1ccc(N2C(=O)c3c(C)c(OC)cc(O)c3C2Sc2ncccn2)cc1` (configuration not stated) yielded an Activity of 4 µg/mL.
In turn, `COc1ccc(N2C(=O)c3c(C)c(OC)cc(O)c3C2c2ccc(CS)o2)cc1` (configuration not stated) yielded an Activity in the test on Escherichia coli above 63 µg/mL.
Still for that read-out and setting: the value for `CCCCSC1c2c(O)cc(OC)c(C)c2C(=O)N1c1ccc(OC)cc1` (configuration not stated) was 16 µg/mL.
On to `COc1cc(O)c2c(c1Br)C(=O)N1c3ccc(C)cc3COC21` (configuration not stated), for which the Activity with Escherichia coli amounted to 0.25 µg/mL. Besides, the MIC stood at 8 mg/L (≈ 21.3 µM) against Staphylococcus aureus [1]; 2 mg/L (≈ 5.32 µM) in test [2]; 16 mg/L (≈ 42.5 µM) in the test with Streptococcus pyogenes; 8 mg/L (≈ 21.3 µM) in the test on Staphylococcus aureus [3]; 4 mg/L (≈ 10.6 µM) in the test on Staphylococcus aureus [4]; 8 mg/L (≈ 21.3 µM) with Staphylococcus aureus [5]. In addition, the MIC with Enterococcus faecium was above 32 mg/L; against Staphylococcus aureus [6], 8 mg/L (≈ 21.3 µM).
`COC(=O)c1c(C)c(OC)cc(O)c1CNc1ccc2ncccc2c1` displayed an Activity in the test on Escherichia coli of 8 µg/mL.
Turning to `COc1cc(O)c2c(c1C)C(=O)N(c1cccc(CC(=O)O)c1)C2`, the Activity in the test on Escherichia coli was 2 µg/mL.
In the case of `COc1ccc2c(c1)[C@@H](O)C[C@@H]1c3c(O)cc(OC)c(C)c3C(=O)N21`, the Activity in the test with Escherichia coli came out at 0.5 µg/mL. The MIC in the test with Staphylococcus aureus [1] is above 32 mg/L; in test [2] it was 32 mg/L (≈ 93.7 µM); in the test with Streptococcus pyogenes, above 32 mg/L; against Staphylococcus aureus [3], 16 mg/L (≈ 46.9 µM); with Staphylococcus aureus [4], 16 mg/L (≈ 46.9 µM); against Staphylococcus aureus [5] it was 32 mg/L (≈ 93.7 µM). Further, the MIC against Enterococcus faecium and in the test on Staphylococcus aureus [6] was above 32 mg/L each time.
For the molecule `COc1ccc(N2C(=O)c3c(C)c(OC)cc(O)c3C2c2ccc(CC#N)s2)cc1` (configuration not stated), the Activity in the test on Escherichia coli is 36 µg/mL.
The same measure, in the same setting: the value for `COc1ccc(N2C(=O)c3c(C)c(OC)cc(O)c3C2C(Cl)C(C)=O)cc1` (configuration not stated) was 63 µg/mL.
Turning to `COc1cc(O)c2c(c1C)C(=O)N1c3c(C)cccc3COC21` (configuration not stated), the Activity in the test on Escherichia coli stood at 0.5 µg/mL. For the same molecule, the MIC was 32 mg/L (≈ 103 µM) with Staphylococcus aureus [1]; 2 mg/L (≈ 6.42 µM) in test [2]; above 32 mg/L in the test on Streptococcus pyogenes; 16 mg/L (≈ 51.4 µM) in the test on Staphylococcus aureus [3]; 16 mg/L (≈ 51.4 µM) against Staphylococcus aureus [4]; 32 mg/L (≈ 103 µM) against Staphylococcus aureus [5]. Besides, the MIC with Enterococcus faecium and in the test with Staphylococcus aureus [6] was above 32 mg/L in each case.
For the molecule `COc1cc(O)c2c(c1C)C(=O)N1c3ccc(C)cc3COC21` (configuration not stated), the Activity in the test with Escherichia coli came to 0.25 µg/mL. The MIC is 32 mg/L (≈ 103 µM) against Staphylococcus aureus [1]; 2 mg/L (≈ 6.42 µM) in test [2]; above 32 mg/L against Streptococcus pyogenes; 16 mg/L (≈ 51.4 µM) against Staphylococcus aureus [3]; 16 mg/L (≈ 51.4 µM) in the test on Staphylococcus aureus [4]; 16 mg/L (≈ 51.4 µM) in the test on Staphylococcus aureus [5]. For the same molecule, the results for the MIC against Enterococcus faecium and in the test with Staphylococcus aureus [6] were above 32 mg/L and 32 mg/L (≈ 103 µM), respectively.

For orientation: MIC means the lowest concentration that inhibits growth of the organism. Read a high MIC as a need for much substance.
